In ChEMBL document CHEMBL3085670, “Synthesis, biological evaluation and docking studies of 4-aryloxymethyl coumarins derived from substructures and degradation products of vancomycin” (2013):
In brackets after ≈: the same amount, converted by molar mass.

Columns and labels:
Type in all cases: functional
Enterococcus faecalis = assay: Antibacterial activity against Enterococcus faecalis ATCC 35550 after 24 hrs by broth microdilution method; details: ATCC 35550, 24 h
How it was run: (§1)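 Broth dilution MIC, with ciprofloxacin as the comparator. Nine […] serial dilutions of each drug (10^-1 to 10^-9) were made in brain heart infusion (BHI) broth. Stock culture was diluted into BHI, and this suspension was added to each dilution tube. Tubes were incubated 24 h at 37 °C, and the MIC was read by turbidity.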

Escherichia coli = assay: Antibacterial activity against Escherichia coli ATCC 25922 after 24 hrs by broth microdilution method; details: ATCC 25922, 24 h; how it was run: as §1
Candida albicans [1] = assay: Antifungal activity against Candida albicans ATCC 2091 after 24 hrs by broth microdilution method; details: ATCC 2091, 24 h
How it was run: (§2)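 Broth dilution MIC, with fluconazole as the comparator. Each drug was serially diluted tenfold in BHI broth over nine tubes (10^-1 to 10^-9). Each tube received a suspension of stock culture diluted in BHI. Tubes were kept 24 h at 37 °C, and growth was judged by turbidity.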

Aspergillus niger [2] = assay: Antifungal activity against Aspergillus niger ATCC 9029 after 24 hrs by broth microdilution method; details: ATCC 9029, 24 h; how it was run: as §2
Staphylococcus aureus = assay: Antibacterial activity against Staphylococcus aureus ATCC 12598 after 24 hrs by broth microdilution method; details: ATCC 12598, 24 h; how it was run: as §1
Pseudomonas aeruginosa = assay: Antibacterial activity against Pseudomonas aeruginosa ATCC 25619 after 24 hrs by broth microdilution method; details: ATCC 25619, 24 h; how it was run: as §1
Aspergillus niger [3] = assay: Ratio of fluconazole MIC to compound MIC for Aspergillus niger ATCC 9029 after 24 hrs by broth microdilution method
Candida albicans [4] = assay: Ratio of fluconazole MIC to compound MIC for Candida albicans ATCC 2091 after 24 hrs by broth microdilution method

## CCOC(=O)c1cc(O)c(OCc2cc(=O)oc3cc(Cl)ccc23)c(O)c1
Enterococcus faecalis
  MIC: 3.12 µg/mL (≈ 8 µM)
Escherichia coli
  MIC: 100 µg/mL (≈ 256 µM)
Candida albicans [1]
  MIC: 100 µg/mL (≈ 256 µM)
Aspergillus niger [2]
  MIC: 100 µg/mL (≈ 256 µM)
Staphylococcus aureus
  MIC: 12.5 µg/mL (≈ 32 µM)
Pseudomonas aeruginosa
  MIC: 100 µg/mL (≈ 256 µM)

## CCOC(=O)c1cc(O)c(OCc2cc(=O)oc3cc(C)cc(C)c23)c(O)c1
Enterococcus faecalis
  MIC: 0.2 µg/mL (≈ 0.52 µM)
Escherichia coli
  MIC: 100 µg/mL (≈ 260 µM)
Candida albicans [1]
  MIC: 100 µg/mL (≈ 260 µM)
Aspergillus niger [2]
  MIC: 100 µg/mL (≈ 260 µM)
Staphylococcus aureus
  MIC: 0.8 µg/mL (≈ 2.08 µM)
Pseudomonas aeruginosa
  MIC: 100 µg/mL (≈ 260 µM)

## CCOC(=O)c1cc(O)c(OCc2cc(=O)oc3ccc4ccccc4c23)c(O)c1
Enterococcus faecalis
  MIC: 0.2 µg/mL (≈ 0.492 µM)
Escherichia coli
  MIC: 100 µg/mL (≈ 246 µM)
Candida albicans [1]
  MIC: 100 µg/mL (≈ 246 µM)
Aspergillus niger [2]
  MIC: 100 µg/mL (≈ 246 µM)
Staphylococcus aureus
  MIC: 0.4 µg/mL (≈ 0.984 µM)
Pseudomonas aeruginosa
  MIC: 100 µg/mL (≈ 246 µM)

## CCOC(=O)c1cc(O)c(OCc2cc(=O)oc3c2ccc2ccccc23)c(O)c1
Enterococcus faecalis
  MIC: 0.2 µg/mL (≈ 0.492 µM)
Escherichia coli
  MIC: 100 µg/mL (≈ 246 µM)
Candida albicans [1]
  MIC: 100 µg/mL (≈ 246 µM)
Aspergillus niger [2]
  MIC: 100 µg/mL (≈ 246 µM)
Staphylococcus aureus
  MIC: 1.6 µg/mL (≈ 3.94 µM)
Pseudomonas aeruginosa
  MIC: 100 µg/mL (≈ 246 µM)

## CCOC(=O)C(Cc1ccc(OCc2cc(=O)oc3ccc(OC)cc23)cc1)NC(=O)c1ccccc1 (stereo unspecified)
Enterococcus faecalis
  MIC: 0.4 µg/mL (≈ 0.798 µM)
Aspergillus niger [3]
  Ratio: 40
Escherichia coli
  MIC: 100 µg/mL (≈ 199 µM)
Candida albicans [1]
  MIC: 0.2 µg/mL (≈ 0.399 µM)
Candida albicans [4]
  Ratio: 80
Aspergillus niger [2]
  MIC: 0.2 µg/mL (≈ 0.399 µM)
Staphylococcus aureus
  MIC: 100 µg/mL (≈ 199 µM)
Pseudomonas aeruginosa
  MIC: 100 µg/mL (≈ 199 µM)

## CCOC(=O)c1cc(O)c(OCc2cc(=O)oc3ccc(C)cc23)c(O)c1
Enterococcus faecalis
  MIC: 0.2 µg/mL (≈ 0.54 µM)
Escherichia coli
  MIC: 100 µg/mL (≈ 270 µM)
Candida albicans [1]
  MIC: 100 µg/mL (≈ 270 µM)
Aspergillus niger [2]
  MIC: 100 µg/mL (≈ 270 µM)
Staphylococcus aureus
  MIC: 1.6 µg/mL (≈ 4.32 µM)
Pseudomonas aeruginosa
  MIC: 100 µg/mL (≈ 270 µM)

## CCOC(=O)C(Cc1ccc(OCc2cc(=O)oc3ccc(C)cc23)cc1)NC(=O)c1ccccc1 (stereo unspecified)
Enterococcus faecalis
  MIC: 0.8 µg/mL (≈ 1.65 µM)
Aspergillus niger [3]
  Ratio: 40
Escherichia coli
  MIC: 100 µg/mL (≈ 206 µM)
Candida albicans [1]
  MIC: 0.2 µg/mL (≈ 0.412 µM)
Candida albicans [4]
  Ratio: 80
Aspergillus niger [2]
  MIC: 0.2 µg/mL (≈ 0.412 µM)
Staphylococcus aureus
  MIC: 100 µg/mL (≈ 206 µM)
Pseudomonas aeruginosa
  MIC: 100 µg/mL (≈ 206 µM)

## O=C(O)c1cn(C2CC2)c2cc(N3CCNCC3)c(F)cc2c1=O [CIPROFLOXACIN]
Enterococcus faecalis
  MIC: 2 µg/mL (≈ 6.04 µM)
Staphylococcus aureus
  MIC: 2 µg/mL (≈ 6.04 µM)

## CCOC(=O)C(Cc1ccc(OCc2cc(=O)oc3ccc4ccccc4c23)cc1)NC(=O)c1ccccc1 (stereo unspecified)
Enterococcus faecalis
  MIC: 0.4 µg/mL (≈ 0.767 µM)
Aspergillus niger [3]
  Ratio: 40
Escherichia coli
  MIC: 100 µg/mL (≈ 192 µM)
Candida albicans [1]
  MIC: 1.6 µg/mL (≈ 3.07 µM)
Aspergillus niger [2]
  MIC: 0.2 µg/mL (≈ 0.383 µM)

## CCOC(=O)c1cc(O)c(OCc2cc(=O)oc3c(C)c(C)ccc23)c(O)c1
Enterococcus faecalis
  MIC: 0.2 µg/mL (≈ 0.52 µM)
Escherichia coli
  MIC: 100 µg/mL (≈ 260 µM)
Candida albicans [1]
  MIC: 100 µg/mL (≈ 260 µM)
Aspergillus niger [2]
  MIC: 100 µg/mL (≈ 260 µM)
Staphylococcus aureus
  MIC: 0.2 µg/mL (≈ 0.52 µM)
Pseudomonas aeruginosa
  MIC: 100 µg/mL (≈ 260 µM)

## CCOC(=O)C(Cc1ccc(OCc2cc(=O)oc3ccc(Cl)cc23)cc1)NC(=O)c1ccccc1 (stereo unspecified)
Enterococcus faecalis
  MIC: 0.2 µg/mL (≈ 0.395 µM)
Aspergillus niger [3]
  Ratio: 40
Candida albicans [1]
  MIC: 50 µg/mL (≈ 98.8 µM)
Aspergillus niger [2]
  MIC: 0.2 µg/mL (≈ 0.395 µM)
Staphylococcus aureus
  MIC: 100 µg/mL (≈ 198 µM)
Pseudomonas aeruginosa
  MIC: 100 µg/mL (≈ 198 µM)

## OC(Cn1cncn1)(Cn1cncn1)c1ccc(F)cc1F [FLUCONAZOLE]
Candida albicans [1]
  MIC: 16 µg/mL (≈ 52.2 µM)
Aspergillus niger [2]
  MIC: 8 µg/mL (≈ 26.1 µM)

## CCOC(=O)C(Cc1ccc(OCc2cc(=O)oc3c2ccc2ccccc23)cc1)NC(=O)c1ccccc1 (stereo unspecified)
Enterococcus faecalis
  MIC: 0.2 µg/mL (≈ 0.383 µM)
Aspergillus niger [3]
  Ratio: 40
Escherichia coli
  MIC: 100 µg/mL (≈ 192 µM)
Candida albicans [1]
  MIC: 12.5 µg/mL (≈ 24 µM)
Aspergillus niger [2]
  MIC: 0.2 µg/mL (≈ 0.383 µM)
Staphylococcus aureus
  MIC: 50 µg/mL (≈ 95.9 µM)
Pseudomonas aeruginosa
  MIC: 100 µg/mL (≈ 192 µM)

## CCOC(=O)c1cc(O)c(OCc2cc(=O)oc3ccc(OC)cc23)c(O)c1
Enterococcus faecalis
  MIC: 0.2 µg/mL (≈ 0.518 µM)
Escherichia coli
  MIC: 100 µg/mL (≈ 259 µM)
Candida albicans [1]
  MIC: 100 µg/mL (≈ 259 µM)
Aspergillus niger [2]
  MIC: 100 µg/mL (≈ 259 µM)
Staphylococcus aureus
  MIC: 0.8 µg/mL (≈ 2.07 µM)
Pseudomonas aeruginosa
  MIC: 100 µg/mL (≈ 259 µM)

## CCOC(=O)c1cc(O)c(OCc2cc(=O)oc3cc(C)ccc23)c(O)c1
Enterococcus faecalis
  MIC: 0.2 µg/mL (≈ 0.54 µM)
Escherichia coli
  MIC: 100 µg/mL (≈ 270 µM)
Candida albicans [1]
  MIC: 100 µg/mL (≈ 270 µM)
Aspergillus niger [2]
  MIC: 100 µg/mL (≈ 270 µM)
Staphylococcus aureus
  MIC: 12.5 µg/mL (≈ 33.8 µM)
Pseudomonas aeruginosa
  MIC: 100 µg/mL (≈ 270 µM)

## CCOC(=O)C(Cc1ccc(OCc2cc(=O)oc3cc(Cl)ccc23)cc1)NC(=O)c1ccccc1 (stereo unspecified)
Enterococcus faecalis
  MIC: 0.2 µg/mL (≈ 0.395 µM)
Aspergillus niger [3]
  Ratio: 40
Candida albicans [1]
  MIC: 50 µg/mL (≈ 98.8 µM)
Aspergillus niger [2]
  MIC: 0.2 µg/mL (≈ 0.395 µM)
Pseudomonas aeruginosa
  MIC: 100 µg/mL (≈ 198 µM)

## CCOC(=O)C(Cc1ccc(OCc2cc(=O)oc3cc(C)cc(C)c23)cc1)NC(=O)c1ccccc1 (stereo unspecified)
Enterococcus faecalis
  MIC: 0.2 µg/mL (≈ 0.4 µM)
Aspergillus niger [3]
  Ratio: 40
Escherichia coli
  MIC: 100 µg/mL (≈ 200 µM)
Candida albicans [1]
  MIC: 1.6 µg/mL (≈ 3.2 µM)
Aspergillus niger [2]
  MIC: 0.2 µg/mL (≈ 0.4 µM)
Pseudomonas aeruginosa
  MIC: 100 µg/mL (≈ 200 µM)

## CCOC(=O)c1cc(O)c(OCc2cc(=O)oc3cc(OC)ccc23)c(O)c1
Enterococcus faecalis
  MIC: 0.8 µg/mL (≈ 2.07 µM)
Escherichia coli
  MIC: 100 µg/mL (≈ 259 µM)
Candida albicans [1]
  MIC: 100 µg/mL (≈ 259 µM)
Aspergillus niger [2]
  MIC: 100 µg/mL (≈ 259 µM)
Staphylococcus aureus
  MIC: 1.6 µg/mL (≈ 4.14 µM)
Pseudomonas aeruginosa
  MIC: 100 µg/mL (≈ 259 µM)

## CCOC(=O)C(Cc1ccc(OCc2cc(=O)oc3cc(C)ccc23)cc1)NC(=O)c1ccccc1 (stereo unspecified)
Enterococcus faecalis
  MIC: 0.8 µg/mL (≈ 1.65 µM)
Aspergillus niger [3]
  Ratio: 40
Escherichia coli
  MIC: 100 µg/mL (≈ 206 µM)
Candida albicans [1]
  MIC: 0.2 µg/mL (≈ 0.412 µM)
Candida albicans [4]
  Ratio: 80
Aspergillus niger [2]
  MIC: 0.2 µg/mL (≈ 0.412 µM)
Pseudomonas aeruginosa
  MIC: 100 µg/mL (≈ 206 µM)

## CCOC(=O)c1cc(O)c(OCc2cc(=O)oc3ccc(Cl)cc23)c(O)c1
Enterococcus faecalis
  MIC: 0.2 µg/mL (≈ 0.512 µM)
Escherichia coli
  MIC: 100 µg/mL (≈ 256 µM)
Candida albicans [1]
  MIC: 100 µg/mL (≈ 256 µM)
Aspergillus niger [2]
  MIC: 100 µg/mL (≈ 256 µM)
Staphylococcus aureus
  MIC: 0.4 µg/mL (≈ 1.02 µM)
Pseudomonas aeruginosa
  MIC: 100 µg/mL (≈ 256 µM)

## CCOC(=O)C(Cc1ccc(OCc2cc(=O)oc3cc(OC)ccc23)cc1)NC(=O)c1ccccc1 (stereo unspecified)
Enterococcus faecalis
  MIC: 0.8 µg/mL (≈ 1.6 µM)
Aspergillus niger [3]
  Ratio: 40
Escherichia coli
  MIC: 100 µg/mL (≈ 199 µM)
Candida albicans [1]
  MIC: 0.2 µg/mL (≈ 0.399 µM)
Candida albicans [4]
  Ratio: 80
Aspergillus niger [2]
  MIC: 0.2 µg/mL (≈ 0.399 µM)
Staphylococcus aureus
  MIC: 100 µg/mL (≈ 199 µM)
Pseudomonas aeruginosa
  MIC: 100 µg/mL (≈ 199 µM)

## CCOC(=O)C(Cc1ccc(OCc2cc(=O)oc3c(C)c(C)ccc23)cc1)NC(=O)c1ccccc1 (stereo unspecified)
Enterococcus faecalis
  MIC: 0.2 µg/mL (≈ 0.4 µM)
Aspergillus niger [3]
  Ratio: 40
Escherichia coli
  MIC: 100 µg/mL (≈ 200 µM)
Candida albicans [1]
  MIC: 0.8 µg/mL (≈ 1.6 µM)
Aspergillus niger [2]
  MIC: 0.2 µg/mL (≈ 0.4 µM)
Staphylococcus aureus
  MIC: 100 µg/mL (≈ 200 µM)
Pseudomonas aeruginosa
  MIC: 100 µg/mL (≈ 200 µM)
